Like-named read-outs stand apart in the source and are kept apart here. One block for each compound: values may come before it.
Key:
[1] = molecular target: CDK2/cyclin A (Homo sapiens, UniProt P24941); assay: Biochemical assay CDK2/cyclin A
[2] = molecular target: CDK1/cyclin B (Homo sapiens, UniProt P06493); assay: Biochemical assay CDK1/cyclin B
[3] = molecular target: T1, CDK1 (Homo sapiens, UniProt P06493); assay: Immunoblot degradation in Jurkat cells, CDK1; format: cell-based; settings: 6 hours
[4] = molecular target: T2, CDK2 (Homo sapiens, UniProt P24941); assay: Immunoblot degradation in Jurkat cells, CDK2; format: cell-based; settings: 6 hours
Method in brief: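 Jurkat cells exposed 6 h to test compound, at 1 μM in the initial degrader screen and otherwise at the indicated concentrations, then CDK2 read by immunoblot. Cereblon dependence was checked with an analogue carrying a methylated glutarimide that cannot engage cereblon, under the same 6 h conditions.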

[5] = molecular target: T3, CDK4 (Homo sapiens, UniProt P11802); assay: Immunoblot degradation in Jurkat cells, CDK4; format: cell-based; settings: 6 hours
[6] = molecular target: T4, CDK5 (Homo sapiens, UniProt Q00535); assay: Immunoblot degradation in Jurkat cells, CDK5; format: cell-based; settings: 6 hours
[7] = molecular target: T5, CDK6 (Homo sapiens, UniProt Q00534); assay: Immunoblot degradation in Jurkat cells, CDK6; format: cell-based; settings: 6 hours
[8] = molecular target: CDK7 (Homo sapiens, UniProt P50613); assay: Immunoblot degradation in Jurkat cells, CDK7; format: cell-based; settings: 6 hours
[9] = molecular target: CDK9 (Homo sapiens, UniProt P50750); assay: Immunoblot degradation in Jurkat cells, CDK9; format: cell-based; settings: 6 hours
[10] = molecular target: T3, CDK4; assay: Immunoblot degradation in OVCAR8 cells, CDK4; format: cell-based; settings: OVCAR8 cells (Figure S2)
[11] = molecular target: T5, CDK6; assay: Immunoblot degradation in OVCAR8 cells, CDK6; format: cell-based; settings: OVCAR8 cells (Figure S2)
[12] = molecular target: CDK4/cyclin D1 (Homo sapiens, UniProt P11802); assay: Biochemical assay CDK4/cyclin D1
[13] = molecular target: CDK6/cyclin D1 (Homo sapiens, UniProt Q00534); assay: Biochemical assay CDK6/cyclin D1
[14] = molecular target: CDK7/cyclin H (Homo sapiens, UniProt P50613); assay: Biochemical assay CDK7/cyclin H
[15] = molecular target: CDK9/cyclin T1 (Homo sapiens, UniProt P50750); assay: Biochemical assay CDK9/cyclin T1
[16] = molecular target: CDK5/p25 (Homo sapiens, UniProt Q00535); assay: Biochemical assay CDK5/p25
[17] = molecular target: T6, Aurora A (Homo sapiens, UniProt O14965); assay: Biochemical activity assay Aurora A
T6 sequence (O14965 1-403): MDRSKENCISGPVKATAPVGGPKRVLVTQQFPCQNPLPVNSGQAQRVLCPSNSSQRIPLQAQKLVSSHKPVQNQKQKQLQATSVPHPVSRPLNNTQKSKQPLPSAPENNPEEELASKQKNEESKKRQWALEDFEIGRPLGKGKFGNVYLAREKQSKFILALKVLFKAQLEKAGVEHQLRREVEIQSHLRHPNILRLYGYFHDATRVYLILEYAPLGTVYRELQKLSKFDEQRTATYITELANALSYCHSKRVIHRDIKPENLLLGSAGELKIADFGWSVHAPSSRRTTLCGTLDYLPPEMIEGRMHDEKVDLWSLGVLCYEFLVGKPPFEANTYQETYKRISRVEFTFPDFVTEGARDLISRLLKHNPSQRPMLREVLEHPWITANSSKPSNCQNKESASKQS

[18] = molecular target: CRBN (Homo sapiens, UniProt Q96SW2); assay: Cellular CRBN engagement assay; format: cell-based
[19] = system: more than 400 kinases; assay: KINOMEscan panel profiling; format: binding; settings: 1 μM
[20] = molecular target: T2, CDK2; assay: KINOMEscan, CDK2; format: binding; settings: 1 μM; only CDK with potent inhibition; CDK1 not in panel
[21] = molecular target: T2, CDK2; assay: Immunoblot degradation in CRBN-null Jurkat cells, CDK2; format: cell-based; settings: 6 hours
Method in brief: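 Used to test whether degradation requires cereblon: CRBN-null Jurkat cells treated 6 h with test compound, then CDK2 levels read by immunoblot.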

[22] = molecular target: T2, CDK2; assay: Pulse-chase SILAC MS proteomics in OVCAR8 cells, CDK2; format: cell-based; settings: OVCAR8, 250 nM, 6 hours
[23] = molecular target: T4, CDK5; assay: Pulse-chase SILAC MS proteomics in OVCAR8 cells, CDK5; format: cell-based; settings: OVCAR8, 250 nM, 6 hours
[24] = molecular target: T6, Aurora A; assay: Pulse-chase SILAC MS proteomics in OVCAR8 cells, Aurora A; format: cell-based; settings: OVCAR8, 250 nM, 6 hours
[25] = molecular target: RSK1 (RPS6KA1) (Homo sapiens, UniProt Q15418); assay: Pulse-chase SILAC MS proteomics in OVCAR8 cells, RSK1; format: cell-based; settings: OVCAR8, 250 nM, 6 hours
[26] = molecular target: JNK2 (MAPK9) (Homo sapiens, UniProt P45984); assay: Pulse-chase SILAC MS proteomics in OVCAR8 cells, JNK2; format: cell-based; settings: OVCAR8, 250 nM, 6 hours
[27] = molecular target: STK33 (Homo sapiens, UniProt Q9BYT3); assay: Pulse-chase SILAC MS proteomics in OVCAR8 cells, STK33; format: cell-based; settings: OVCAR8, 250 nM, 6 hours
[28] = molecular target: T2, CDK2; assay: Immunoblot degradation in OVCAR8 cells, CDK2; format: cell-based; settings: 6 hours
[29] = molecular target: T4, CDK5; assay: Immunoblot degradation in OVCAR8 cells, CDK5; format: cell-based; settings: 6 hours
[30] = molecular target: T1, CDK1; assay: Immunoblot degradation in OVCAR8 cells, CDK1; format: cell-based; settings: 6 hours
[31] = molecular target: T6, Aurora A; assay: Degradation in OVCAR8 cells, Aurora A; format: cell-based; settings: OVCAR8, same conditions (Figure S3)
[32] = system: OVCAR8 cells; assay: Growth rate inhibition in OVCAR8 cells; format: cell-based
[33] = read-out: CDK2/cyclin A IC50, Table 1, degraders, tested in duplicate
[34] = read-out: CDK1/cyclin B IC50, Table 1, degraders, tested in duplicate
[35] = read-out: CDK2 IC50, Table 2, w/cyclin A, duplicate
[36] = read-out: CDK1 IC50, Table 2, w/cyclin B, duplicate
[37] = read-out: CDK5 IC50, Table 2, w/p25, duplicate
[38] = read-out: CDK4 IC50, Table 2, w/cyclin D1, duplicate
[39] = read-out: CDK6 IC50, Table 2, w/cyclin D1, duplicate

Chain of CDK7/cyclin H (P50613 whole entry): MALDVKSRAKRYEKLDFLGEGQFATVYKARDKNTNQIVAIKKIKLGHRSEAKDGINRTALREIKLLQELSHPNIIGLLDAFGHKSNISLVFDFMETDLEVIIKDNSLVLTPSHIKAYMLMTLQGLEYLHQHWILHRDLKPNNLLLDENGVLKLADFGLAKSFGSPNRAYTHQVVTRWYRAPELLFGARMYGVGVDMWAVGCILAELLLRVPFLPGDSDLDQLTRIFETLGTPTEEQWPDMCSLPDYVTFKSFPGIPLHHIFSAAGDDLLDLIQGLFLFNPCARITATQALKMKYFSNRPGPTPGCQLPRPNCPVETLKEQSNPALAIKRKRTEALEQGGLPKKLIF
Chain of CDK7/cyclin H (P51946 whole entry partner): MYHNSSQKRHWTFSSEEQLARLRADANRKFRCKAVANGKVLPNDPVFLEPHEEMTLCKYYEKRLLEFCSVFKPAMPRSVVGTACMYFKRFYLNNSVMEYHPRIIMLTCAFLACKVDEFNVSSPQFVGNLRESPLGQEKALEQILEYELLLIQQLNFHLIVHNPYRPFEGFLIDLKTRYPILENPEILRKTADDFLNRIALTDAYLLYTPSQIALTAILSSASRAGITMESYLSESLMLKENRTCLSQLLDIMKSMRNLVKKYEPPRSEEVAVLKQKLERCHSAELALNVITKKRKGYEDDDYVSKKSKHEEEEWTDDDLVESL
Chain of CDK1/cyclin B (P06493 whole entry): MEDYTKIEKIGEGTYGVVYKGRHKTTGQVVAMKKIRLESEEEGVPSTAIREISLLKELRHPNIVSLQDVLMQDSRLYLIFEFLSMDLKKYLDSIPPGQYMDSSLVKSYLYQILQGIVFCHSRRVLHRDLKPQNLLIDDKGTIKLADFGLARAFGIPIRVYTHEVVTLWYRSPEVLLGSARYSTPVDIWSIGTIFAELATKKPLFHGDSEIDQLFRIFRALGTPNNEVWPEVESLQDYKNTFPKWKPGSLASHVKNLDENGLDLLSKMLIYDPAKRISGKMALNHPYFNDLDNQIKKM
Chain of CDK1/cyclin B (P14635 whole entry partner): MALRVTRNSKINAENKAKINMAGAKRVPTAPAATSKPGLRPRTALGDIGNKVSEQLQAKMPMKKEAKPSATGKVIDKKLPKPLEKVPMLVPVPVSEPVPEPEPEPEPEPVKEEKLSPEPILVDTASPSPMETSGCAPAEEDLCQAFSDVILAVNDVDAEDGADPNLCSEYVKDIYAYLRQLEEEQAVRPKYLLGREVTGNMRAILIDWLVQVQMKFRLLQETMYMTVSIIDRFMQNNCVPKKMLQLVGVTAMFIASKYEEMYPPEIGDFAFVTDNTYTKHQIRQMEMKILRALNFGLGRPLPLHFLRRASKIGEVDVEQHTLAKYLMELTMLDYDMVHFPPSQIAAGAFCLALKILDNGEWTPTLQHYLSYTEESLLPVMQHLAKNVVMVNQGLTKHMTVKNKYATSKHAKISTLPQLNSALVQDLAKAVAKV
T1 sequence (P06493 whole entry): as the sequence (P06493 whole entry) above
Chain of CDK6/cyclin D1 (Q00534 whole entry): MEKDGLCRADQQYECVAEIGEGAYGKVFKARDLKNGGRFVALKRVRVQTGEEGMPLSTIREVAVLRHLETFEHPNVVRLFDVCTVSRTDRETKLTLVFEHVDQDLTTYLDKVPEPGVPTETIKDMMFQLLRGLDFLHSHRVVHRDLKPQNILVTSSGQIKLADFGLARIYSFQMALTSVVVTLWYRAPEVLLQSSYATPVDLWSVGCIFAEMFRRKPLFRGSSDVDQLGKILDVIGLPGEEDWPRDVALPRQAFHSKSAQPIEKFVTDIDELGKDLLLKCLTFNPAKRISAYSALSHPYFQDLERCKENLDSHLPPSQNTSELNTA
Chain of CDK6/cyclin D1 (P24385 whole entry partner): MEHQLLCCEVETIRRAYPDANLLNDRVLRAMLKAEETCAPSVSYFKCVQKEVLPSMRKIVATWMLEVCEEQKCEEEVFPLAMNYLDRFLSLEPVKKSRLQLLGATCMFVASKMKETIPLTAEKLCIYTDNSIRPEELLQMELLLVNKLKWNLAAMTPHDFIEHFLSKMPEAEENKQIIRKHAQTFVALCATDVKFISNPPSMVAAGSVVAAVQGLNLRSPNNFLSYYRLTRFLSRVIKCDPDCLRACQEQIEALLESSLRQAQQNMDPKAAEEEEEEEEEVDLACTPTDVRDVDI
T5 sequence (Q00534 whole entry): as the sequence (Q00534 whole entry) above
Chain of CDK9/cyclin T1 (P50750 whole entry): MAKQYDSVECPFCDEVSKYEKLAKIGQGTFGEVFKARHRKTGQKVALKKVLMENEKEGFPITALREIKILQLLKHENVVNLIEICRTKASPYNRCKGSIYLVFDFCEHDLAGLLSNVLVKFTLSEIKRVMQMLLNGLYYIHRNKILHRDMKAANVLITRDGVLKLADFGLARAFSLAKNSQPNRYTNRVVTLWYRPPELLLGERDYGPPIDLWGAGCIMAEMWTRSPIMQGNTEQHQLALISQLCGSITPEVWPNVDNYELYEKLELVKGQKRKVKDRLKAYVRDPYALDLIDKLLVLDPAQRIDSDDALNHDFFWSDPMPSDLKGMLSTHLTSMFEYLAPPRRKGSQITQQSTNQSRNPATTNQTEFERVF
Chain of CDK9/cyclin T1 (O60563 whole entry partner): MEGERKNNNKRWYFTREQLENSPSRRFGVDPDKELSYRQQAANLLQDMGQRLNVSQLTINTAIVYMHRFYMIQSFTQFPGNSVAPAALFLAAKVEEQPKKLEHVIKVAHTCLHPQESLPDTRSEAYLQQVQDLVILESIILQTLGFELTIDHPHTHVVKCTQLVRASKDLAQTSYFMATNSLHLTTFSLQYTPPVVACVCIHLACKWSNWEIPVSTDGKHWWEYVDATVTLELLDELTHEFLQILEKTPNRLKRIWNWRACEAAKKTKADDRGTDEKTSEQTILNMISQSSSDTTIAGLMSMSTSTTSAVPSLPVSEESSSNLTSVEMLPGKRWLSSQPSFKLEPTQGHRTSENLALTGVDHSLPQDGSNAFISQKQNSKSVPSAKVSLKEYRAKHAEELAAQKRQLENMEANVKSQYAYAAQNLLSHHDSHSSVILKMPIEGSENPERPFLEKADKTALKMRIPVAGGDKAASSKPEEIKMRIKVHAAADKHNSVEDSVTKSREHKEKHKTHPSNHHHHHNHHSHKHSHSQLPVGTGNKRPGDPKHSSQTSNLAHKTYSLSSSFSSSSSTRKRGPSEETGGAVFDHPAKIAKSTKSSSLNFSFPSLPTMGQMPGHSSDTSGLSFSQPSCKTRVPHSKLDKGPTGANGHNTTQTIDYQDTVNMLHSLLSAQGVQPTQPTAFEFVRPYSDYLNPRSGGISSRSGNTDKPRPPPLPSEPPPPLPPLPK
Chain of CDK4/cyclin D1 (P11802 whole entry): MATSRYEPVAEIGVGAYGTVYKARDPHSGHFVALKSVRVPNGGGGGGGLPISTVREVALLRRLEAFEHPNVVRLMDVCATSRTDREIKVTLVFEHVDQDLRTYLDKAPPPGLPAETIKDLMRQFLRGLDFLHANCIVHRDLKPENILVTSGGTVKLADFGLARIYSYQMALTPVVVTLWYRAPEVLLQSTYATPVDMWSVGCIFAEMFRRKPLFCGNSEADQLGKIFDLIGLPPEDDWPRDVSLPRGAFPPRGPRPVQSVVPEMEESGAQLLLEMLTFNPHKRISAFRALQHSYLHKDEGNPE
Chain of CDK4/cyclin D1 (P24385 whole entry partner): as the sequence (P24385 whole entry partner) above
T3 sequence (P11802 whole entry): as the sequence (P11802 whole entry) above
T4 sequence (Q00535 whole entry): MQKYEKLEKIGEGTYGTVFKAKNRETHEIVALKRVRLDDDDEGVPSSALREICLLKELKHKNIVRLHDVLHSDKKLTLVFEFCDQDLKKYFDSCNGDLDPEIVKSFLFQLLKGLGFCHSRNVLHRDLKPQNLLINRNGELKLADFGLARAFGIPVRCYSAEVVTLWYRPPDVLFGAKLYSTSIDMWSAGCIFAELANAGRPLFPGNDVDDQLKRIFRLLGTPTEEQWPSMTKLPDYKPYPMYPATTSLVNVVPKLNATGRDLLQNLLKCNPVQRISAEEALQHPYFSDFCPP
Chain of CDK5/p25 (Q00535 whole entry): as above
Chain of CDK5/p25 (Q15078 99-307 partner limits assumed): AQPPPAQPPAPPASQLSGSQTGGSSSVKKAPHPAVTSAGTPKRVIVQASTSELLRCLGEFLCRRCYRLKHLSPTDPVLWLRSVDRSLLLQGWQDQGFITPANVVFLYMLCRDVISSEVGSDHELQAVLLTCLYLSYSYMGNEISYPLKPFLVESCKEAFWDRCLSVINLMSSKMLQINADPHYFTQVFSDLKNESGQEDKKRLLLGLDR
Chain of CDK7 (P50613 whole entry): as the sequence (P50613 whole entry) above
Chain of CDK9 (P50750 whole entry): as the sequence (P50750 whole entry) above

- IC50 [1, 33]: 20.5 nM
- IC50 [2, 34]: 31 nM
Structure (SMILES): NC(=O)c1c(F)cccc1Nc1nc(NC2CCN(S(=O)(=O)CCNC(=O)CCCCCOc3cccc4c3C(=O)N(C3CCC(=O)NC3=O)C4=O)CC2)ncc1Br (stereo not drawn) [TMX-1169]

- enzymatic IC50 CDK2 ([1]; Figure 1): low nanomolar
- enzymatic IC50 CDK1 ([2]; Figure 1): low nanomolar
- enzymatic IC50 CDK4 ([12]; Figure 1): low nanomolar
- enzymatic IC50 CDK6 ([13]; Figure 1): low nanomolar
- enzymatic IC50 CDK7 ([14]; Figure 1): low nanomolar
- enzymatic IC50 CDK9 ([15]; Figure 1): low nanomolar
Structure (SMILES): CS(=O)(=O)N1CCC(Nc2ncc(Br)c(Nc3cccc(F)c3C(N)=O)n2)CC1 [TMX-2039]

- IC50 ([1]; read-out: CDK2/cyclin A IC50, Table 3, duplicate): 10.9 nM
- IC50 ([2]; read-out: CDK1/cyclin B IC50, Table 3, duplicate): 8.7 nM
- IC50 ([16]; read-out: CDK5/p25 IC50, Table 3, duplicate): 7 nM
- IC50 ([12]; read-out: CDK4/cyclin D1 IC50, Table 3, duplicate): 901 nM
- IC50 ([13]; read-out: CDK6/cyclin D1 IC50, Table 3, duplicate): 465 nM
- IC50 ([14]; read-out: CDK7/cyclin H IC50, Table 3, duplicate): 286 nM
- IC50 ([15]; read-out: CDK9/cyclin T1 IC50, Table 3, duplicate): 25.7 nM
Structure (SMILES): NC(=O)c1c(F)cccc1Nc1nc(Nc2ccc(S(=O)(=O)NCCOCCOCCOCCOCCNc3cccc4c3C(=O)N(C3CCC(=O)NC3=O)C4=O)cc2)ncc1Br (stereo not drawn) [TMX-2138]

- IC50 [1]: 6.5 nM
- IC50 [2]: 20.3 nM
- IC50 [16]: 6.8 nM
- IC50 [12]: 7390 nM
- IC50 [13]: 2220 nM
- IC50 [14]: 2620 nM
- IC50 [15]: 2640 nM
- IC50 [17]: 205 nM
- IC50 [18]: 46.9 nM
- CDK2 inhibition in KINOMEscan [20]: potent inhibition
- CDK1 degradation ([3]; 250 nM): not affected
- CDK2 degradation ([4]; 250 nM): induced CDK2 degradation
- CDK4 degradation ([5]; 250 nM, immunoblot): not affected
- CDK5 degradation ([6]; immunoblot (Figure 3A)): retained the ability to degrade CDK5
- CDK6 degradation ([7]; 250 nM, immunoblot): not affected
- CDK7 degradation ([8]; 250 nM, immunoblot): not affected
- CDK9 degradation ([9]; 250 nM, immunoblot): not affected
- CDK2 degradation [21]: no CDK2 degradation was detected
- CDK2 degradation (proteomics) [22]: effectively degraded
- CDK5 degradation (proteomics) [23]: effectively degraded
- Aurora A degradation (proteomics) [24]: effectively degraded
- degree of degradation of RSK1 (RPS6KA1) (proteomics) [25]: relatively weak
- degree of degradation of JNK2 (MAPK9) (proteomics) [26]: relatively weak
- degree of degradation of STK33 (proteomics) [27]: relatively weak
- CDK2 degradation [28]: degraded in a dose dependent manner
- CDK5 degradation [29]: degraded in a dose dependent manner
- CDK1 degradation [30]: remained intact
- concentration needed to achieve observable Aurora A degradation [31]: 5 µM
Structure (SMILES): Cc1cc(S(=O)(=O)NCCOCCOCCOCCOCCNc2cccc3c2C(=O)N(C2CCC(=O)NC2=O)C3=O)ccc1Nc1ncc(Br)c(Nc2cccc(F)c2C(N)=O)n1 (stereo not drawn) [TMX-2172]
- number of kinases with >99% inhibition compared to DMSO [19]: 14
- growth rate inhibitory effect [32]: strong growth rate inhibitory effects
- growth rate inhibitory potency relative to non-degrading control ZXH-7035 ([32]; 72 hours): approximately 8.5 fold

The remaining lines, values behind:

Structure (SMILES): NC(=O)c1c(F)cccc1Nc1nc(NC2CCN(S(=O)(=O)CCNC(=O)CCOCCOCCOCCOCCOc3cccc4c3C(=O)N(C3CCC(=O)NC3=O)C4=O)CC2)ncc1Br (stereo not drawn) [TMX-1111]
- IC50 [1, 33]: 6.4 nM
- IC50 [2, 34]: 9.5 nM

Structure (SMILES): NC(=O)c1c(F)cccc1Nc1nc(NC2CCN(S(=O)(=O)CCNC(=O)CCOCCOCCOc3cccc4c3C(=O)N(C3CCC(=O)NC3=O)C4=O)CC2)ncc1Br (stereo not drawn) [TMX-1128]
- IC50 [1, 33]: 4.9 nM
- IC50 [2, 34]: 11.6 nM

Structure (SMILES): NC(=O)c1c(F)cccc1Nc1nc(NC2CCN(S(=O)(=O)CCNC(=O)CCOCCOCCOCCOCCOCCOCCOCCOCCOc3cccc4c3C(=O)N(C3CCC(=O)NC3=O)C4=O)CC2)ncc1Br (stereo not drawn) [TMX-1146]
- IC50 [1, 33]: 7.3 nM
- IC50 [2, 34]: 15.5 nM

Structure (SMILES): NC(=O)c1c(F)cccc1Nc1nc(NC2CCN(S(=O)(=O)CCNC(=O)CCCCCCCCOc3cccc4c3C(=O)N(C3CCC(=O)NC3=O)C4=O)CC2)ncc1Br (stereo not drawn) [TMX-1160]
- IC50 [1, 33]: 28.7 nM
- IC50 [2, 34]: 8.5 nM
- CDK1 degradation ([3]; 1 μM): no CDK1 degradation was observed
- CDK2 degradation ([4]; 1 μM): induced CDK2 degradation
- CDK4 degradation ([5]; immunoblot (Figure 2B)): potently degraded
- CDK5 degradation ([6]; immunoblot (Figure 2B)): potently degraded
- CDK6 degradation ([7]; immunoblot (Figure 2B)): potently degraded
- CDK7 degradation ([8]; immunoblot (Figure 2B)): not degraded
- CDK9 degradation ([9]; immunoblot (Figure 2B)): not degraded
- CDK4 degradation [10]: not degraded
- CDK6 degradation [11]: not degraded

Structure (SMILES): NC(=O)c1c(F)cccc1Nc1nc(NC2CCN(S(=O)(=O)CCNC(=O)CCCCCCCOc3cccc4c3C(=O)N(C3CCC(=O)NC3=O)C4=O)CC2)ncc1Br (stereo not drawn) [TMX-1162]
- IC50 [1, 33]: 17.1 nM
- IC50 [2, 34]: 8.5 nM
- CDK1 degradation ([3]; 1 μM): no CDK1 degradation was observed
- CDK2 degradation ([4]; 1 μM): induced CDK2 degradation

Structure (SMILES): Cc1cc(S(N)(=O)=O)ccc1Nc1ncc(Br)c(Nc2cccc(F)c2C(N)=O)n1 [TMX-3010]
- discrimination for inhibiting CDK1, CDK2, and CDK5 over CDK4 and CDK6 ([1]; benchmarked to CDK2 IC50 value): hundred-fold
- IC50 [1, 35]: 0.7 nM
- IC50 [2, 36]: 1.2 nM
- IC50 [16, 37]: 0.9 nM
- IC50 [12, 38]: 135 nM
- IC50 [13, 39]: 84.1 nM

Structure (SMILES): NC(=O)c1c(F)cccc1Nc1nc(Nc2ccc(S(N)(=O)=O)cc2)ncc1Br [TMX-3013]
- IC50 [1, 35]: < 0.5 nM
- IC50 [2, 36]: 0.9 nM
- IC50 [16, 37]: 0.5 nM
- IC50 [12, 38]: 24.5 nM
- IC50 [13, 39]: 15.6 nM
